Results from ChEMBL document CHEMBL1145542, “Discovery of a new class of potent, selective, and orally bioavailable CRTH2 (DP2) receptor antagonists for the treatment of allergic inflammatory diseases” (J Med Chem, 2008).
Blank lines part the entries; values can stand above or below the molecule they belong to. Activity calls are given as the source filed them. The calls are words filed in the database; no cut-off is given here.

Key:
[1] = biological target: T1, Prostaglandin D2 receptor 2 (Homo sapiens, UniProt Q9Y5Y4); assay: Displacement of [3H]PGD2 from human CRTH2 receptor expressed in CHO cells; type: cell-based
T1 sequence (Q9Y5Y4 whole entry): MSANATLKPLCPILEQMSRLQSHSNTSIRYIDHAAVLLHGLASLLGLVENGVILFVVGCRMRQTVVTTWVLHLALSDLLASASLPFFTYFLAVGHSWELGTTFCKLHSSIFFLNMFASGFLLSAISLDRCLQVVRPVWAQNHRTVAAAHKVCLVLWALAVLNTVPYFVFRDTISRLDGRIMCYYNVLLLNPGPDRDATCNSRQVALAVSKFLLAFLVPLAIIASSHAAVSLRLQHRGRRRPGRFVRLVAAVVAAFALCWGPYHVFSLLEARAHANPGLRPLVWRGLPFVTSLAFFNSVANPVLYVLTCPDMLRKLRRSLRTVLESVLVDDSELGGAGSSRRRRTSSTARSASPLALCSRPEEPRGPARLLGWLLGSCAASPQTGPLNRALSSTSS
Procedure, shortened: (§1)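 Scintillation proximity competition assay: 2–5 µg human or mouse CRTH2 membranes (nitrogen-cavitation, differential centrifugation) with WGA-SPA beads and 1.5 nM [3H]PGD2 in 10 mM HEPES/KOH pH 7.4, 10 mM MnCl2, protease inhibitors, 1% Me2SO, 90 min shaking at room temperature. Nonspecific binding with 1 µM PGD2. Ki by Cheng–Prusoff, mean of ≥3 independent experiments.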

[2] = Tmax in rat at 1 mg/kg, iv; type: ADME, organism-based; set-up: dose 1 mg/kg, route intravenous; settings: in vivo
Procedure, shortened: (§2)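 Male Sprague–Dawley or Janvier rats, three per route, dosed by oral gavage or iv bolus. Serial blood drawn through an indwelling carotid catheter up to 24 h post dose. Plasma pooled by time point, analysed by LC-MS/MS; non-compartmental analysis.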

[3] = Tmax in rat at 5 mg/kg, po; type: ADME, organism-based; set-up: dose 5 mg/kg, route oral; settings: in vivo; procedure, shortened: as §2
[4] = Half life in rat at 5 mg/kg, po; type: ADME, organism-based; set-up: dose 5 mg/kg, route oral; settings: in vivo; procedure, shortened: as §2
[5] = Intrinsic clearance per mg of protein in human liver microsomes at 3 uM; type: ADME, Microsome
Procedure, shortened: (§3)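 Rat or human liver microsomes (0.5 mg/mL final) in 0.1 M phosphate pH 7.4 with 3 µM compound (1% DMSO), preincubated at 37 °C, started with 1 mM NADPH. Quenched with cold acetonitrile at 0, 15, 30, 45 min; LC/MS-MS of compound disappearance gives intrinsic clearance.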

[6] = Inhibition of prostanoid FP receptor
[7] = Inhibition of prostanoid EP3 receptor
[8] = Cmax in Beagle dog at 1 mg/kg, iv; type: ADME, organism-based, Canis lupus familiaris; set-up: dose 1 mg/kg, route intravenous; settings: in vivo
Procedure, shortened: (§4)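 Three male beagle dogs, crossover design; 1 mg/kg given as a solution, iv bolus and oral gavage. Serial blood sampled up to 48 h post dose. Individual plasma samples analysed by LC-MS/MS; PK parameters derived by non-compartmental analysis.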

[9] = Clearance in Beagle dog at 1 mg/kg, iv; type: ADME, organism-based, Canis lupus familiaris; set-up: dose 1 mg/kg, route intravenous; settings: in vivo; procedure, shortened: as §4
[10] = Intrinsic clearance per mg of protein in rat liver microsomes at 3 uM; type: ADME, Microsome; procedure, shortened: as §3
[11] = Apparent permeability across human Caco-2 cell membrane at 10 uM; type: ADME, cell-based
Procedure, shortened: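 Caco-2 monolayers grown 21 days on Transwell filters; TEER above 800 ohm·cm² required. 10 µM test compound in HBSS added apically (A to B) or basolaterally (B to A), 2 h at 37 °C. Both compartments sampled, analysed by LC/MS-MS.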

[12] = Cmax in Beagle dog at 1 mg/kg, po; settings: in vivo
[13] = Tmax in Beagle dog at 1 mg/kg, po; settings: in vivo
[14] = AUC (0 to last t) in Beagle dog at 1 mg/kg, iv; type: ADME, organism-based, Canis lupus familiaris; set-up: time 0 - last, dose 1 mg/kg, route intravenous; settings: plasma; procedure, shortened: as §4
[15] = biological target: T2, Prostaglandin D2 receptor (Homo sapiens, UniProt Q13258); assay: Inhibition of prostaglandin D2 receptor
T2 sequence (Q13258 whole entry): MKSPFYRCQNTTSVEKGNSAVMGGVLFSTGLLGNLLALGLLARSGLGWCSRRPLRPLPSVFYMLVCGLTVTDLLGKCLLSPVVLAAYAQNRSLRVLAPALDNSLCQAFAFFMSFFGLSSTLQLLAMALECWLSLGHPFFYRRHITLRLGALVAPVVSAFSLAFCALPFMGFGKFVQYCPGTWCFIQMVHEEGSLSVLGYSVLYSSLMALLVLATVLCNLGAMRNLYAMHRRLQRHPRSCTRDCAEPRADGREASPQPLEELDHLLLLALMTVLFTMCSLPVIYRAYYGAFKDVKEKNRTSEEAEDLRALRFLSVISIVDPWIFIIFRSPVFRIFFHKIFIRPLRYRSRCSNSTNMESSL

[16] = biological target: Prostaglandin E2 receptor EP2 subtype (Homo sapiens, UniProt P43116); assay: Inhibition of prostanoid EP2 receptor
[17] = Half life in rat at 1 mg/kg, iv; type: ADME, organism-based; set-up: dose 1 mg/kg, route intravenous; settings: in vivo; procedure, shortened: as §2
[18] = Lipophilicity, log D of the compound; type: physicochemical; settings: octanol/water
[19] = Cmax in rat at 5 mg/kg, po; type: ADME, organism-based; set-up: dose 5 mg/kg, route oral; settings: in vivo; procedure, shortened: as §2
[20] = AUC (0 to last t) in rat at 5 mg/kg, po; type: ADME, organism-based; set-up: time 0 - last, dose 5 mg/kg, route oral; settings: plasma; procedure, shortened: as §2
[21] = Oral bioavailability in rat at 5 mg/kg; type: ADME, organism-based; settings: in vivo; procedure, shortened: as §2
[22] = AUC (0 to last t) in Beagle dog at 1 mg/kg, po; type: ADME, organism-based, Canis lupus familiaris; set-up: time 0 - last, dose 1 mg/kg, route oral; settings: plasma; procedure, shortened: as §4
[23] = Half life in Beagle dog at 1 mg/kg, po; settings: in vivo
[24] = Cmax in rat at 1 mg/kg, iv; type: ADME, organism-based; set-up: dose 1 mg/kg, route intravenous; settings: in vivo; procedure, shortened: as §2
[25] = Clearance in rat at 1 mg/kg, iv; type: ADME, organism-based; set-up: dose 1 mg/kg, route intravenous; settings: in vivo; procedure, shortened: as §2
[26] = Inhibition of prostanoid EP4 receptor
[27] = Volume of distribution at steady state in Beagle dog at 1 mg/kg, iv; type: ADME, organism-based, Canis lupus familiaris; set-up: dose 1 mg/kg, route intravenous; settings: in vivo, read-out: Vdss; procedure, shortened: as §4
[28] = Volume of distribution at steady state in rat at 1 mg/kg, iv; type: ADME, organism-based; set-up: dose 1 mg/kg, route intravenous; settings: in vivo, read-out: Vdss; procedure, shortened: as §2
[29] = Oral bioavailability in Beagle dog at 1 mg/kg; type: ADME, organism-based, Canis lupus familiaris; settings: in vivo; procedure, shortened: as §4
[30] = Half life in Beagle dog at 1 mg/kg, iv; type: ADME, organism-based, Canis lupus familiaris; set-up: dose 1 mg/kg, route intravenous; settings: in vivo; procedure, shortened: as §4
[31] = AUC (0 to last t) in rat at 1 mg/kg, iv; type: ADME, organism-based; set-up: time 0 - last, dose 1 mg/kg, route intravenous; settings: plasma; procedure, shortened: as §2
[32] = biological target: T3, Prostaglandin D2 receptor 2 (Mus musculus, UniProt Q9Z2J6); assay: Displacement of [3H]PGD2 from mouse CRTH2 receptor expressed in HEK293 cells; type: cell-based; procedure, shortened: as §1
T3 sequence (Q9Z2J6 whole entry): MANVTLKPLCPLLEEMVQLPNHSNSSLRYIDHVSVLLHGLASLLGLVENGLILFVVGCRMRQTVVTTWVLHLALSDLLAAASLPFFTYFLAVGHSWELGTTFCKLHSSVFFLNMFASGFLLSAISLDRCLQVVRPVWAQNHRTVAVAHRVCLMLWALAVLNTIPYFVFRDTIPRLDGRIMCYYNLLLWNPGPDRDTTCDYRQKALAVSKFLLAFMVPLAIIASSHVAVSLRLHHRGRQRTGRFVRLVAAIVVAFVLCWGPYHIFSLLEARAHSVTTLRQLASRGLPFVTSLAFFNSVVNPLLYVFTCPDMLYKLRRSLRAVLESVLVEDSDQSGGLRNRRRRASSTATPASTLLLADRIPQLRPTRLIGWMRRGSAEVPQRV

[33] = Tmax in Beagle dog at 1 mg/kg, iv; type: ADME, organism-based, Canis lupus familiaris; set-up: dose 1 mg/kg, route intravenous; settings: in vivo; procedure, shortened: as §4
[34] = biological target: T4, Prostaglandin D2 receptor 2 (Homo sapiens) (UniProt Q9Y5Y4); assay: Inverse agonistic activity at human CRTH2 receptor expressed in CHO cell membrane by [35S]GTP-gamma-S binding assay; type: functional, cell membranes
T4 sequence (whole entry): T1 sequence (Q9Y5Y4 whole entry)
Procedure, shortened: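 [35S]GTPγS binding at 30 °C on 10 µg human CRTH2 membranes in 20 mM HEPES/KOH pH 7.4, 10 mM MgCl2, 10 µg/mL saponin, 3 µM GDP, 150 mM NaCl, 2% Me2SO. PGD2 preincubation 10 min (antagonist mode: 80 nM PGD2), then 0.15 nM [35S]GTPγS for 30 min. Nonspecific binding with 10 µM GTPγS; stopped by centrifugation, scintillation counting.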

Prostaglandin E2 receptor EP2 subtype, sequence (P43116 whole entry): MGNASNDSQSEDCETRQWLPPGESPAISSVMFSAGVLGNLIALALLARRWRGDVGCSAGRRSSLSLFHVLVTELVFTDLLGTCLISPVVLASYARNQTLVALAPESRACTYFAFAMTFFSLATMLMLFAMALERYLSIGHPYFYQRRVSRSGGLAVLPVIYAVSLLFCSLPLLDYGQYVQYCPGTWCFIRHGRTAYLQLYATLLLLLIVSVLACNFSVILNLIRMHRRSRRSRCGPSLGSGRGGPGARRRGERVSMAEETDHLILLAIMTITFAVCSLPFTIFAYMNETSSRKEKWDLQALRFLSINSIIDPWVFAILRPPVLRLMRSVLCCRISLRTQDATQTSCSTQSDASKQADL

Ki [1]: 23 nM
Tmax [2]: 0 h
Tmax [3]: 0.5 h
half-life [4]: 4.2 h
microsomal CLint at 3 µM [5]: 15 µL/min/mg
IC50 [6]: > 30000 nM
IC50 [7]: > 30000 nM
Cmax [8]: 2570 ng/mL
clearance [9]: 8.33 mL/min/kg
microsomal CLint at 3 µM [10]: 23 µL/min/mg
Papp at 10 µM [11]: 2.4 ×10⁻⁶ cm/s
Cmax [12]: 503 ng/mL
Tmax [13]: 2 h
AUC(0-t) [14]: 2020 ng·h/mL
IC50 [15]: > 30000 nM
IC50 [16]: > 30000 nM
half-life [17]: 1 h
logD [18]: -1
Cmax [19]: 297 ng/mL
AUC(0-t) [20]: 2480 ng·h/mL
bioavailability [21]: 40%
AUC(0-t) [22]: 2350 ng·h/mL
half-life [23]: 3 h
Cmax [24]: 1990 ng/mL
clearance [25]: 13.3 mL/min/kg
IC50 [26]: > 30000 nM
Vd [27]: 2 L/kg
Vd [28]: 0.9 L/kg
bioavailability [29]: 120%
half-life [30]: 7 h
AUC(0-t) [31]: 1250 ng·h/mL
Ki [32]: 22 nM
Tmax [33]: 0 h
Structure (SMILES): O=C(O)CN1C(=O)[C@@]2(CC(=O)N(Cc3ccccc3F)C2=O)c2cc(Cl)ccc21

Ki [1]: 1540 nM
Activity [34]: Active
Structure (SMILES): O=C1CC2(C(=O)N1Cc1ccccc1)C(=O)N(Cc1nnn[nH]1)c1ccc(Cl)cc12 (stereo not given)
